Source: ChEMBL document CHEMBL1134465, “Synthesis and evaluation of pteroic acid-conjugated nitroheterocyclic phosphoramidates as folate receptor-targeted alkylating agents” (J Med Chem, 2001)

What was measured:
A549 [1] = test: In vitro growth inhibition of human lung carcinoma cell line, A549 with low levels of folate receptors; assay type: functional, cell-based
Procedure, shortened: (§1)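 Cells were seeded and grown 24 h at 37 °C in McCoy's 5A medium with 10% heat-inactivated FBS, penicillin 100 U/mL and streptomycin 100 μg/mL. Drug from DMSO stock was added in the same medium, with final DMSO <1%. Five serial 10-fold dilutions were tested, top final concentration 100 μg/mL.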

A498 [2] = test: In vitro growth inhibition of human kidney carcinoma cell line, A498 with low levels of folate receptors; assay type: functional, cell-based; procedure, shortened: as §1
HT-29 = test: In vitro growth inhibition of human tumor cell line, HT-29; assay type: functional, cell-based; procedure, shortened: as §1
[3] = In vitro growth inhibition of human breast adrenocarcinoma cell line, MDA-231 with over expressed folate receptors; assay type: functional; conditions: MDA-MB-231; procedure, shortened: as §1
MIA PaCa-2 = test: In vitro growth inhibition of human tumor cell line, PACA2; assay type: functional, cell-based; procedure, shortened: as §1
PC-3 = test: In vitro growth inhibition of human tumor cell line, PC3; assay type: functional, cell-based; procedure, shortened: as §1
UMUC3 = test: In vitro growth inhibition of human tumor cell line, UMUC3; assay type: functional, cell-based; procedure, shortened: as §1
A549 [4] = test: In vitro growth inhibition of human lung carcinoma cell line, A549 with low levels of folate receptors in folate deficient medium; assay type: functional, cell-based
Procedure, shortened: (§2)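 Cells were incubated with drug for 72 h in folate-deficient medium. Drug from DMSO stock was added with final DMSO <1%. Five serial 10-fold dilutions were tested, top final concentration 100 μg/mL. Viable cells were estimated by MTT and IC50 was derived.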

A498 [5] = test: In vitro growth inhibition of human kidney carcinoma cell line, A498 with low levels of folate receptors in folate deficient medium; assay type: functional, cell-based; procedure, shortened: as §2
[6] = In vitro growth inhibition of human ovarian carcinoma cell line, IGROV with over expressed folate receptors; assay type: functional; procedure, shortened: as §1
[7] = In vitro growth inhibition of human ovarian carcinoma cell line, IGROV with over expressed folate receptors in folate deficient medium; assay type: functional; procedure, shortened: as §2
[8] = In vitro growth inhibition of human breast adrenocarcinoma cell line, MDA-231 with over-expressed folate receptors; assay type: functional; conditions: MDA-MB-231; procedure, shortened: as §1
[9] = In vitro growth inhibition of human breast adrenocarcinoma cell line, MDA-231 with over-expressed folate receptors in folate deficient medium; assay type: functional; conditions: MDA-MB-231; procedure, shortened: as §2

SMILES | IC50 (A549 [1]) [µM] | IC50 (A498 [2]) [µM] | IC50 (HT-29) [µM] | IC50 [3] [µM] | IC50 (MIA PaCa-2) [µM] | IC50 (PC-3) [µM] | IC50 (UMUC3) [µM] | IC50 (A549 [4]) [µM] | IC50 (A498 [5]) [µM] | IC50 [6] [µM] | IC50 [7] [µM] | IC50 [8] [µM] | IC50 [9] [µM]
NC(CCCCNP(=O)(OCc1ccc([N+](=O)[O-])o1)N(CCCl)CCCl)C(=O)O (stereo unspecified) | 41 | 26 | 20 | 16 | 2.4 | 21 | 0.62 |  |  |  |  |  | 
CCCNP(=O)(OCc1ccc([N+](=O)[O-])o1)N(CCCl)CCCl (stereo unspecified) | 1.9 | 1.4 | 17 | 1.9 | 0.45 | 2.3 | 0.72 |  |  |  |  |  | 
Nc1nc(O)c2nc(CNc3ccc(C(=O)NC(CCCCNP(=O)(OCc4ccc([N+](=O)[O-])o4)N(CCBr)CCBr)C(=O)O)cc3)cnc2n1 (stereo unspecified) | 11 | 11 | 0.3 |  | 16 | 11 | 5.2 | 23 | 19 | 0.83 | 0.57 | 8 | 3.6
